Tested on: L1210
Assay: Cytotoxicity was determined in vitro in murine leukemia L1210 Cells
Format: functional
Details: Mus musculus, read-out: ID50 (the source's name)
In short: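 Growth inhibition of murine leukemia L1210 cells cultured in vitro. Cells were exposed to the adducts for 48 h and then counted. ID50 is the drug concentration that cuts cell number by 50% relative to untreated control.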

Row | SMILES | IC50 [nM]
1 | Cc1c2cc[n+](C)cc2c(C)c2c3c([nH]c12)C=CC(=O)[C@@]31O[C@@H]2[C@H](O1)[C@@H](CO)O[C@H]2n1cnc2c(O)nc(N)nc21 | 800
2 | Cc1c2cc[n+](C)cc2c(C)c2c3c([nH]c12)C=CC(=O)[C@@]31O[C@@H]2[C@H](O1)[C@@H](CO)O[C@H]2n1ccc(=O)[nH]c1=O | > 3000
3 | Cc1c2cc[n+](C)cc2c(C)c2c3c([nH]c12)C=CC(=O)[C@@]31O[C@@H]2[C@H](O1)[C@@H](COP(=O)(O)O)O[C@H]2n1cnc2c(O)nc(N)nc21 | > 1000
4 | Cc1c2cc[n+](C)cc2c(C)c2c3c([nH]c12)C=CC(=O)[C@@]31O[C@@H]2[C@H](O1)[C@@H](COP(=O)(O)O)O[C@H]2n1cnc2c(N)ncnc21 | > 800
5 | Cc1c2cc[n+](C)cc2c(C)c2c3c([nH]c12)C=CC(=O)[C@@]31O[C@@H]2[C@H](O1)[C@@H](CO)O[C@H]2n1cnc2c(N)ncnc21 | 800
6 | Cc1c2cc[n+](C)cc2c(C)c2c3c([nH]c12)C=CC(=O)[C@@]31O[C@@H]2[C@H](O1)[C@@H](COP(=O)(O)O)O[C@H]2n1ccc(=O)[nH]c1=O | 1100
7 | Cc1c2cc[n+](C)cc2c(C)c2c3c([nH]c12)C=CC(=O)[C@@]31O[C@@H]2[C@H](O1)[C@@H](CO)O[C@H]2n1ncc(=O)[nH]c1=O | > 3000
8 | Cc1c2cc[n+](C)cc2c(C)c2c3c([nH]c12)C=CC(=O)[C@@]31O[C@@H]2[C@H](O1)[C@@H](CO)O[C@H]2n1ccc(N)nc1=O | 3000
9 | Cc1c2cc[n+](C)cc2c(C)c2c3c([nH]c12)C=CC(=O)[C@@]31O[C@@H]2[C@H](O1)[C@@H](COP(=O)(O)O)O[C@H]2n1ccc(N)nc1=O | 12800
10 | O=c1cnn([C@@H]2O[C@H](CO)[C@@H](O)[C@H]2O)c(=O)[nH]1 [6-AZAURIDINE] | 570
11 | Cc1c2cc[n+](C)cc2c(C)c2c1[nH]c1ccc(O)cc12 [ELLIPTINIUM ACETATE] | 120
12 | Nc1nc2[nH]cnc2c(=S)[nH]1 [THIOGUANINE] | 70
13 | Nc1nc(=S)c2ncn([C@@H]3O[C@H](CO)[C@@H](O)[C@H]3O)c2[nH]1 [THIOGUANOSINE] | 100

Reference: ChEMBL document CHEMBL1123327, “Ribose as the preferential target for the oxidized form of elliptinium acetate in ribonucleos(t)ides. Biological activities of the resulting adducts” (1986)
